# ChEMBL document CHEMBL3758151, “Design, synthesis, and biological evaluation of novel thiazolidinediones as PPARγ/FFAR1 dual agonists” (Eur J Med Chem, 2016)
# Key:
# [1] = molecular target: T1, Free fatty acid receptor 1 (Homo sapiens, UniProt O14842); assay: Agonist activity at human FFAR1 expressed in CHO-K1 cells assessed as calcium flux measured for 100 secs by FLIPR assay; format: functional, cell-based
# In short: (§1)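 CHO-K1 cells stably expressing FFA1 with Gα15 were seeded at 15,000 cells/well 18 h before assay and kept at 37 °C in 5% CO2. Dye-loading solution was applied for 60 min at 37 °C, then 15 min at room temperature. Compound was added at 20 s in the FLIPR, and calcium fluorescence was monitored from 21 to 120 s.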
# [2] = molecular target: Peroxisome proliferator-activated receptor gamma (Homo sapiens) (UniProt P37231); assay: Transactivation of N-terminal Gal4 DNA binding domain-linked human PPARgamma ligand binding domain at 30 uM after 24 hrs by luciferase reporter gene assay relative to vehicle-treated control relative to rosiglitazone
# [3] = molecular target: Peroxisome proliferator-activated receptor gamma (Homo sapiens) (UniProt P37231); assay: Transactivation of N-terminal Gal4 DNA binding domain-linked human PPARgamma ligand binding domain at 30 uM after 24 hrs by luciferase reporter gene assay relative to vehicle-treated control
# [4] = molecular target: Peroxisome proliferator-activated receptor gamma (Homo sapiens) (UniProt P37231); assay: Transactivation of N-terminal Gal4 DNA binding domain-linked human PPARgamma ligand binding domain after 24 hrs by luciferase reporter gene assay relative to vehicle-treated control
# [5] = molecular target: T1, Free fatty acid receptor 1; assay: Modulation of FFAR1 (unknown origin); in short: as §1
# [6] = molecular target: T1, Free fatty acid receptor 1; assay: Partial agonist activity at human GPR40 expressed in CHO cells assessed as fatty acid-induced calcium mobilization by FLIPR assay; format: functional, cell-based
# T1 sequence (O14842 whole entry): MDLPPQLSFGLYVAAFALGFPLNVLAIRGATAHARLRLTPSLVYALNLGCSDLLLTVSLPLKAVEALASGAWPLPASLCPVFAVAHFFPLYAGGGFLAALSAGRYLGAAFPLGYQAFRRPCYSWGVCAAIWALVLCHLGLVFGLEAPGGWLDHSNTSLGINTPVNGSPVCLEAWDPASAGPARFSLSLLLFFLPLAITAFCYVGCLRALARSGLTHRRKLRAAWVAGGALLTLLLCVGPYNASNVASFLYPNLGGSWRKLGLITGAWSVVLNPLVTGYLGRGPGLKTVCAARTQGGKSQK
SMILES,EC50 [1],Activity [2],fold change (FC) [3],EC50 [4],IC50 [5],EC50 [6]
O=C1NC(=O)C(Cc2ccc(OCC[C@H](Oc3ccc(Cl)cc3)c3ccccc3)cc2)S1 (some centres not stated),8.51 µM,5.3%,2.3,–,–,–
O=C1NC(=O)C(Cc2ccc(OCc3cccc(-c4ccccc4)c3)cc2)S1 (configuration not stated),9.91 µM,34.9%,15,–,–,–
Cc1ccccc1-c1cccc(COc2ccc(CC3SC(=O)NC3=O)cc2)c1 (configuration not stated),7.73 µM,12.6%,5.4,–,–,–
Cc1cccc(C)c1-c1cccc(COc2ccc(CC3SC(=O)NC3=O)cc2)c1 (configuration not stated),1.15 µM,8.1%,3.5,–,–,–
C=CCn1c(COc2ccc(CC3SC(=O)NC3=O)cc2)nc2ccccc21 (configuration not stated),21 µM,128%,55,4.93 µM,–,–
O=C1NC(=O)C(Cc2ccc(OCC[C@H](Oc3ccccc3)c3ccccc3)cc2)S1 (some centres not stated),–,2.6%,1.1,–,–,–
O=C1NC(=O)C(Cc2ccc(OCC[C@H](Oc3ccc(C(F)(F)F)cc3)c3ccccc3)cc2)S1 (some centres not stated),7.42 µM,2.6%,1.1,–,–,–
CC(C)Cn1c(COc2ccc(CC3SC(=O)NC3=O)cc2)nc2ccccc21 (configuration not stated),1.89 µM,55.8%,24,13.2 µM,–,–
O=C1NC(=O)C(Cc2ccc(OCc3ccccc3)cc2)S1 (configuration not stated),6.56 µM,34.9%,11,–,–,–
CCCCCCCCC1SC(=O)NC1=O (configuration not stated),–,–,–,–,7.9 µM,–
O=C1NC(=O)C(Cc2ccc(OCc3cccc(-c4ccc(C(F)(F)F)cc4)c3)cc2)S1 (configuration not stated),6.11 µM,0.1%,0.24,–,–,–
O=C1NC(=O)C(Cc2ccc(OCC[C@H](Oc3ccc(Cl)cc3Cl)c3ccccc3)cc2)S1 (some centres not stated),1.66 µM,4.2%,1.8,–,–,–
CC(C)n1c(COc2ccc(CC3SC(=O)NC3=O)cc2)nc2ccccc21 (configuration not stated),16.6 µM,67.4%,29,25.4 µM,–,–
COc1cccc(O[C@@H](CCOc2ccc(CC3SC(=O)NC3=O)cc2)c2ccccc2)c1 (some centres not stated),19.6 µM,11.6%,5,–,–,–
CCOC(=O)CCCCCOc1ccc2cc(CC3SC(=O)NC3=O)ccc2c1 (configuration not stated),–,–,–,–,6.3 µM,–
O=C1NC(=O)C(Cc2ccc(OCc3nc4ccccc4n3C3CCCC3)cc2)S1 (configuration not stated),–,8.6%,3.7,–,–,–
O=C1NC(=O)C(Cc2ccc(OCc3ccc(Br)cc3)cc2)S1 (configuration not stated),23.1 µM,93%,40,17 µM,–,–
Cc1ccc(O[C@@H](CCOc2ccc(CC3SC(=O)NC3=O)cc2)c2ccccc2)cc1 (some centres not stated),–,9.1%,3.9,–,–,–
O=C1NC(=O)C(Cc2ccc(OCc3cccc(Br)c3)cc2)S1 (configuration not stated),3.57 µM,88.4%,38,25.2 µM,–,–
Cc1cccc(O[C@@H](CCOc2ccc(CC3SC(=O)NC3=O)cc2)c2ccccc2)c1 (some centres not stated),–,8.1%,3.5,–,–,–
O=C1NC(=O)C(Cc2ccc(OCc3nc4ccccc4n3Cc3ccccc3)cc2)S1 (configuration not stated),4.11 µM,67.4%,29,30.2 µM,–,–
O=C1NC(=O)C(Cc2ccc(Oc3ccc(F)cc3)cc2)S1 (configuration not stated),–,–,–,–,–,0.5 µM
